Measurements: ChEMBL document CHEMBL1146217, “Growth inhibition of Mycobacterium bovis, Mycobacterium tuberculosis and Mycobacterium avium in vitro: effect of 1-beta-D-2'-arabinofuranosyl and 1-(2'-deoxy-2'-fluoro-beta-D-2'-ribofuranosyl) pyrimidine nucleoside analogs” (J Med Chem, 2007)
Values after ≈ are worked out from the molar mass of the structure shown.

Tests used:
Mycobacterium avium [1] = experiment: Antimycobacterial activity against Mycobacterium avium ATCC 25291 at 100 ug/mL by microplate Alamar blue assay; type: functional
Summary of the method: (§1)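 MABA with M. bovis BCG, M. tuberculosis H37Ra or M. avium ATCC 25291. DMSO stocks (10 mg/mL) diluted in 7H9GC; final inoculum 2.5 × 10⁵ CFU/mL. Incubated 6 days, then alamar blue plus Tween 80 added and read by fluorescence after about 24 h. […]. Tested in triplicate at 100, 50, 10 and 1 µg/mL; two experiments, mean reported.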

[2] = tested on: Mycobacterium tuberculosis; experiment: Antimycobacterial activity against Mycobacterium tuberculosis H37Ra at 100 ug/mL by microplate Alamar blue assay; type: functional; summary of the method: as §1
Listeria monocytogenes = experiment: Antibacterial activity Listeria monocytogenes ATCC 15313 after 16 to 20 hrs by broth microdilution method; type: functional; settings: for MIC: Listeria monocytogenes, ATCC 15313
Summary of the method: (§2)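 Broth microdilution MIC. Exponentially growing bacteria diluted in sterile liquid medium to a final inoculum of 1 × 10⁴ CFU/mL. Cultured with compound dilutions for 16-20 h; compounds tested at 100, 50, 10 and 1 µg/mL. MIC taken as the concentration giving 100% inhibition of bacterial growth.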

Escherichia coli = experiment: Antibacterial activity against Escherichia coli ATCC 25922 after 16 to 20 hrs by broth microdilution method; type: functional; settings: Escherichia coli, ATCC 25922; summary of the method: as §2
Bacillus subtilis = experiment: Antibacterial activity against Bacillus subtilis ATCC 6633 after 16 to 20 hrs by broth microdilution method; type: functional; settings: Bacillus subtilis, ATCC 6633; summary of the method: as §2
Streptococcus pneumoniae = experiment: Antibacterial activity Streptococcus pneumoniae ATCC 49619 after 16 to 20 hrs by broth microdilution method; type: functional; settings: for MIC: Streptococcus pneumoniae, ATCC 49619; summary of the method: as §2
[3] = tested on: Mycobacterium tuberculosis; experiment: Antimycobacterial activity against Mycobacterium tuberculosis H37Ra at 10 ug/mL by microplate Alamar blue assay; type: functional; summary of the method: as §1
Vero = experiment: Toxicity against Vero cells after 3 days by MTT test; type: cell-based; settings: chlorocebus sabaeus, 72 h
Summary of the method: (§3)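 MTT viability assay. Vero or HFF cells seeded at 2.5 × 10⁵ cells/well and left to attach 6-8 h. Exposed to compound at 100, 50, 25, 12.5, 6.3 and 1.5 µg/mL for 3 days at 37 °C, with a DMSO control. MTT added for 4 h, then solubilized overnight; absorbance read at 560-650 nm.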

Staphylococcus aureus = experiment: Antibacterial activity against Staphylococcus aureus ATCC 25923 after 16 to 20 hrs by broth microdilution method; type: functional; settings: for MIC: Staphylococcus aureus, ATCC 25923; summary of the method: as §2
Salmonella typhimurium = experiment: Antibacterial activity against Salmonella Typhimurium after 16 to 20 hrs by broth microdilution method; type: functional, Salmonella enterica subsp. enterica serovar Typhimurium; settings: Salmonella enterica; summary of the method: as §2
Mycobacterium avium [4] = experiment: Antimycobacterial activity against Mycobacterium avium ATCC 25291 at 50 ug/mL by microplate Alamar blue assay; type: functional; summary of the method: as §1
[5] = tested on: Staphylococcus epidermidis; experiment: Antibacterial activity against Staphylococcus epidermidis ATCC 14990 after 16 to 20 hrs by broth microdilution method; type: functional; settings: for MIC: Staphylococcus epidermidis, ATCC 14990; summary of the method: as §2
[6] = tested on: Mycobacterium tuberculosis; experiment: Antimycobacterial activity against Mycobacterium tuberculosis H37Ra at 50 ug/mL by microplate Alamar blue assay; type: functional; summary of the method: as §1
Proteus vulgaris = experiment: Antibacterial activity against Proteus vulgaris ATCC 49132 after 16 to 20 hrs by broth microdilution method; type: functional; summary of the method: as §2
[7] = tested on: Mycobacterium tuberculosis; experiment: Antimycobacterial activity against Mycobacterium tuberculosis H37Ra at 1ug/mL by microplate Alamar blue assay; type: functional; summary of the method: as §1
[8] = tested on: Mycobacterium tuberculosis; experiment: Antimycobacterial activity against Mycobacterium tuberculosis H37Ra by microplate Alamar blue assay; type: functional
Summary of the method: (§4)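 Same alamar blue microplate setup (7H9GC, 2.5 × 10⁵ CFU/mL, 6 days, then dye read after about 24 h), using 2-fold compound dilutions. MIC90 is the lowest concentration giving about 90% inhibition relative to bacteria-only wells after background subtraction. Visual MIC is the lowest concentration preventing the blue-to-pink change.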

Enterococcus faecalis = experiment: Antibacterial activity Enterococcus faecalis ATCC 29212 after 16 to 20 hrs by broth microdilution method; type: functional; settings: for MIC: Enterococcus faecalis, ATCC 29212; summary of the method: as §2
Klebsiella aerogenes = experiment: Antibacterial activity against Enterobacter aerogenes after 16 to 20 hrs by broth microdilution method; type: functional; settings: Klebsiella aerogenes; summary of the method: as §2
Streptococcus pyogenes = experiment: Antibacterial activity Streptococcus pyogenes ATCC 19615 after 16 to 20 hrs by broth microdilution method; type: functional; settings: for MIC: Streptococcus pyogenes, ATCC 19615; summary of the method: as §2
Pseudomonas aeruginosa = experiment: Antibacterial activity against Pseudomonas aeruginosa […] after 16 to 20 hrs by broth microdilution method; type: functional; settings: Pseudomonas aeruginosa, ATCC 13048; summary of the method: as §2
Mycobacterium avium [9] = experiment: Antimycobacterial activity against Mycobacterium avium ATCC 25291 by microplate Alamar blue assay; type: functional; summary of the method: as §4
[10] = Toxicity against human foreskin fibroblast cells after 3 days by MTT test; type: cell-based; summary of the method: as §3

O=c1[nH]c(=O)n([C@@H]2O[C@H](CO)[C@@H](O)[C@@H]2O)cc1C(O)C(Br)Br (some centres undefined)
inhibition at 100 µg/mL (Mycobacterium avium [1]): 0%
inhibition at 100 µg/mL [2]: 0%

O=c1[nH]c(=O)n([C@@H]2O[C@H](CO)[C@@H](O)[C@@H]2O)cc1Br
inhibition at 100 µg/mL (Mycobacterium avium [1]): 0%
inhibition at 100 µg/mL [2]: 0%

Cc1cn([C@@H]2O[C@H](CO)[C@@H](O)[C@@H]2O)c(=O)[nH]c1=S
inhibition at 100 µg/mL (Mycobacterium avium [1]): 0%
inhibition at 100 µg/mL [2]: 0%

CCCCCCCCCCC#Cc1cn([C@@H]2O[C@H](CO)[C@@H](O)[C@H]2F)c(=O)[nH]c1=O
Inhibition (Listeria monocytogenes): 100%
MIC (Listeria monocytogenes): 100 µg/mL (≈ 244 µM)
MIC (Escherichia coli): > 100 µg/mL
MIC (Bacillus subtilis): > 100 µg/mL
Inhibition (Streptococcus pneumoniae): 100%
MIC (Streptococcus pneumoniae): 100 µg/mL (≈ 244 µM)
inhibition at 10 µg/mL [3]: 100%
CC10 (Vero): > 100 µg/mL
Inhibition (Staphylococcus aureus): 100%
MIC (Staphylococcus aureus): 100 µg/mL (≈ 244 µM)
MIC (Salmonella typhimurium): > 100 µg/mL
inhibition at 50 µg/mL (Mycobacterium avium [4]): 50%
inhibition at 100 µg/mL (Mycobacterium avium [1]): 100%
Inhibition [5]: 100%
MIC [5]: 100 µg/mL (≈ 244 µM)
inhibition at 50 µg/mL [6]: 100%
MIC (Proteus vulgaris): > 100 µg/mL
inhibition at 1 µg/mL [7]: 70%
MIC90 [8]: 1 µg/mL (≈ 2.44 µM)
Inhibition (Enterococcus faecalis): 100%
MIC (Enterococcus faecalis): 100 µg/mL (≈ 244 µM)
inhibition at 100 µg/mL [2]: 100%
MIC (Klebsiella aerogenes): > 100 µg/mL
Inhibition (Streptococcus pyogenes): 100%
MIC (Streptococcus pyogenes): 100 µg/mL (≈ 244 µM)
MIC (Pseudomonas aeruginosa): > 100 µg/mL
MIC90 (Mycobacterium avium [9]): 50 µg/mL (≈ 122 µM)
CC50 at 72 h [10]: > 100 µg/mL

CCCCCCCCCCCCC#Cc1cn([C@@H]2O[C@H](CO)[C@@H](O)[C@@H]2O)c(=O)[nH]c1=O
inhibition at 10 µg/mL [3]: 50%
CC10 (Vero): > 100 µg/mL
inhibition at 100 µg/mL (Mycobacterium avium [1]): 0%
inhibition at 50 µg/mL [6]: 100%
MIC90 [8]: 10 µg/mL (≈ 22.9 µM)
inhibition at 100 µg/mL [2]: 100%
CC50 at 72 h [10]: > 100 µg/mL

CCCCCCCCCCCCC#Cc1cn([C@@H]2O[C@H](CO)[C@@H](O)[C@H]2F)c(=O)[nH]c1=O
MIC (Listeria monocytogenes): > 100 µg/mL
MIC (Escherichia coli): > 100 µg/mL
MIC (Bacillus subtilis): > 100 µg/mL
MIC (Streptococcus pneumoniae): > 100 µg/mL
inhibition at 10 µg/mL [3]: 50%
CC10 (Vero): > 100 µg/mL
Inhibition (Staphylococcus aureus): 100%
MIC (Staphylococcus aureus): 100 µg/mL (≈ 228 µM)
MIC (Salmonella typhimurium): > 100 µg/mL
inhibition at 100 µg/mL (Mycobacterium avium [1]): 20%
Inhibition [5]: 100%
MIC [5]: 100 µg/mL (≈ 228 µM)
inhibition at 50 µg/mL [6]: 100%
MIC (Proteus vulgaris): > 100 µg/mL
MIC90 [8]: 10 µg/mL (≈ 22.8 µM)
MIC (Enterococcus faecalis): > 100 µg/mL
inhibition at 100 µg/mL [2]: 100%
MIC (Klebsiella aerogenes): > 100 µg/mL
MIC (Streptococcus pyogenes): > 100 µg/mL
MIC (Pseudomonas aeruginosa): > 100 µg/mL
CC50 at 72 h [10]: > 100 µg/mL

CCCc1ccc(C#Cc2cn([C@@H]3O[C@H](CO)[C@@H](O)[C@@H]3O)c(=O)[nH]c2=O)cc1
CC10 (Vero): > 100 µg/mL
inhibition at 100 µg/mL (Mycobacterium avium [1]): 25%
inhibition at 50 µg/mL [6]: 50%
MIC90 [8]: 100 µg/mL (≈ 259 µM)
inhibition at 100 µg/mL [2]: 100%
CC50 at 72 h [10]: > 100 µg/mL

CCOC(=O)/C=C/c1cn([C@@H]2O[C@H](CO)[C@@H](O)[C@H]2F)c(=O)[nH]c1=O
inhibition at 100 µg/mL (Mycobacterium avium [1]): 0%
inhibition at 100 µg/mL [2]: 0%

CCOC(=O)C(Cl)C(O)c1cn([C@@H]2O[C@H](CO)[C@@H](O)[C@H]2F)c(=O)[nH]c1=O (some centres undefined)
inhibition at 100 µg/mL (Mycobacterium avium [1]): 0%
inhibition at 100 µg/mL [2]: 0%

CCOC(=O)C(Br)C(O)c1cn([C@@H]2O[C@H](CO)[C@@H](O)[C@H]2F)c(=O)[nH]c1=O (some centres undefined)
inhibition at 100 µg/mL (Mycobacterium avium [1]): 0%
inhibition at 100 µg/mL [2]: 0%

O=c1[nH]c(=O)n([C@@H]2O[C@H](CO)[C@@H](O)[C@H]2F)cc1Br
inhibition at 100 µg/mL (Mycobacterium avium [1]): 0%
inhibition at 100 µg/mL [2]: 0%

O=C(O)/C=C/c1cn([C@@H]2O[C@H](CO)[C@@H](O)[C@@H]2O)c(=O)[nH]c1=O
inhibition at 100 µg/mL (Mycobacterium avium [1]): 0%
inhibition at 100 µg/mL [2]: 0%

COC(CI)c1cn([C@@H]2O[C@H](CO)[C@@H](O)[C@@H]2O)c(=O)[nH]c1=O (some centres undefined)
inhibition at 100 µg/mL (Mycobacterium avium [1]): 0%
inhibition at 100 µg/mL [2]: 0%

CCCCCC#Cc1cn([C@@H]2O[C@H](CO)[C@@H](O)[C@@H]2O)c(=O)[nH]c1=O
inhibition at 100 µg/mL (Mycobacterium avium [1]): 0%
inhibition at 100 µg/mL [2]: 25%

CCCCCCCCC#Cc1cn([C@@H]2O[C@H](CO)[C@@H](O)[C@@H]2O)c(=O)[nH]c1=O
inhibition at 10 µg/mL [3]: 10%
CC10 (Vero): > 100 µg/mL
inhibition at 100 µg/mL (Mycobacterium avium [1]): 50%
inhibition at 50 µg/mL [6]: 50%
MIC90 [8]: 100 µg/mL (≈ 263 µM)
inhibition at 100 µg/mL [2]: 100%
CC50 at 72 h [10]: > 100 µg/mL
